# System: Naegleria fowleri
# Assay: Antiprotozoal activity against Naegleria fowleri European KUL assessed as inhibition of parasite growth at 10 uM incubated for 48 hrs by CellTiter-Glo luminescent cell viability assay relative to control
# Format: functional
# Conditions: not given
# Summary of the method: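 Axenic N. fowleri KUL trophozoites from log-phase culture in Nelson's medium with 10% FBS at 37 °C. Primary screen run in duplicate at 10 μM, 2,500 amoebae/well in 384-well format. Plates incubated 48 h at 37 °C, then viability read by CellTiter-Glo luminescence. BSL-2 handling.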
row,SMILES,inhibition at 10 µM [%]
1,CC(C)c1cccc(NC(=O)OC(Cn2ccnc2)c2ccccc2)c1 (stereo not given),≥ 50
2,COc1ccc(C(Cc2ccc(Cl)cc2)n2ccnc2)cc1 (stereo not given),≥ 50
3,O=C(OC(Cn1ccnc1)c1ccccc1)c1cccc(C(F)(F)F)c1 (stereo not given),≥ 50
4,Clc1ccc(-n2ccc(C(c3ccccc3)n3ccnc3)c2)cc1 (stereo not given),≥ 50
5,Clc1ccc(C(c2ccn(-c3ccc(Cl)cc3)c2)n2ccnc2)cc1 (stereo not given),≥ 50
6,O=C(OC(Cn1ccnc1)c1ccc(F)cc1)c1cccc(C(F)(F)F)c1 (racemic),≥ 50
7,COc1ccc(CC(c2ccc(OC)cc2)n2ccnc2)cc1 (stereo not given),≥ 50
8,O=C(Nc1ccc(N2CCN(c3ccc(Cl)cc3)CC2)cc1)OC(Cn1ccnc1)c1ccc(F)cc1 (stereo not given),≥ 50
9,COc1ccc(C(Cc2ccc(-n3cccc3)cc2)n2ccnc2)cc1 (stereo not given),≥ 50

# System: not listed separately
# Assay: Drug concentration in C57BL/6 mouse brain at 40 mg/kg, ip measured after 1 hrs by HPLC-ESI-MS/MS analysis
# Format: ADME, organism-based
# Conditions: read-out: Drug uptake
row,SMILES,concentration at 1 h [ng/g]
1,Fc1ccc([C@@H](Cn2ccnc2)OCc2cc(Cl)cc(Cl)c2)cc1,232

# System: not listed separately
# Assay: Drug concentration in C57BL/6 mouse plasma at 40 mg/kg, ip measured after 1 hrs by HPLC-ESI-MS/MS analysis
# Format: ADME, organism-based
# Conditions: not given
row,SMILES,concentration at 1 h [ng/mL]
1,Fc1ccc([C@@H](Cn2ccnc2)OCc2cc(Cl)cc(Cl)c2)cc1,656
2,FC(F)(F)c1cccc(CO[C@H](Cn2ccnc2)c2ccc(Cl)cc2Cl)c1,37

# System: Naegleria fowleri
# Assay: Antiprotozoal activity against Naegleria fowleri European KUL assessed as inhibition of parasite growth incubated for 48 hrs by CellTiter-Glo luminescent cell viability assay
# Format: functional, organism-based
# Conditions: not given
row,SMILES,EC50 [µM]
1,OC(Cn1cncn1)(Cn1cncn1)c1ccc(F)cc1F [FLUCONAZOLE],13.9

# System: Naegleria fowleri
# Assay: Antiprotozoal activity against Naegleria fowleri
# Format: functional, organism-based
# Conditions: not given
# Summary of the method: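 N. fowleri European KUL trophozoites, axenic in Nelson's medium + 10% FBS at 37 °C, harvested in log phase. Single-point screen at 10 μM in duplicate (2,500 amoebae/well). Dose–response in triplicate, serial dilution 50 to 0.39 μM (10,000 amoebae/well). 48 h at 37 °C; viability by CellTiter-Glo luminescence.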
row,SMILES,EC50 [µM]
1,CCC(C)n1ncn(-c2ccc(N3CCN(c4ccc(OCC5COC(Cn6cncn6)(c6ccc(Cl)cc6Cl)O5)cc4)CC3)cc2)c1=O (stereo not given) [ITRACONAZOLE],≤ 10
2,CC[C@@H]([C@H](C)O)n1ncn(-c2ccc(N3CCN(c4ccc(OC[C@@H]5CO[C@@](Cn6cncn6)(c6ccc(F)cc6F)C5)cc4)CC3)cc2)c1=O [POSACONAZOLE],≤ 10
